Results from ChEMBL document CHEMBL1135740, “Design, synthesis, and activity of a novel series of factor Xa inhibitors: optimization of arylamidine groups” (J Med Chem, 2002).

Experiments:
[1] = target: T1, Serine protease 1 (Bos taurus, UniProt P00760); test: Inhibitory constant against bovine trypsin for general specificity against serine proteases
T1 sequence (P00760 whole entry): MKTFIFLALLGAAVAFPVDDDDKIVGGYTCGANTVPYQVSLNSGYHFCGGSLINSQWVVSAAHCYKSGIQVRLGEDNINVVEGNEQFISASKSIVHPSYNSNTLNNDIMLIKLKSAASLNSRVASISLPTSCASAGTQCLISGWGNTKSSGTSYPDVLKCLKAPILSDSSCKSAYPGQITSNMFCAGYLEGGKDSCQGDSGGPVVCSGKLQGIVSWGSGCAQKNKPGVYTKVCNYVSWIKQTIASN

[2] = target: Prothrombin (Homo sapiens, UniProt P00734); test: Inhibitory constant against human coagulation factor II (thrombin) for selectivity within coagulation cascade
[3] = target: Coagulation factor X (Homo sapiens, UniProt P00742); test: Inhibitory constant against human coagulation factor Xa (fXa)
[4] = Plasma concentration after intravenous aministration at 30 min. (1 mg/kg, n=3); type: ADME, organism-based; conditions: rat
How it was run: (§1)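 Rats dosed intravenously at 1 mg/kg (n = 3). Plasma drug concentrations were measured at 30 min and at 1 h (60 min) and reported in µM.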

[5] = Plasma concentration after intravenous aministration at 1hr, (1 mg/kg, n=3); type: ADME, organism-based; conditions: rat; how it was run: as §1
[6] = Plasma concentration after oral aministration at 2 hr. (10 mg/kg); type: ADME, organism-based; conditions: rat
How it was run: (§2)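 Rats were dosed orally at 10 mg/kg. Plasma drug concentrations were measured at 1, 2 and 4 h and reported in µM.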

[7] = Plasma concentration after intravenous aministration at 60 min. (1 mg/kg, n=3); type: ADME, organism-based; conditions: rat; how it was run: as §1
[8] = Plasma concentration after oral aministration at 1 hr. (10 mg/kg); type: ADME, organism-based; conditions: rat; how it was run: as §2
[9] = Plasma concentration after oral aministration at 4 hr. (10 mg/kg); type: ADME, organism-based; conditions: rat; how it was run: as §2

Coagulation factor X, sequence (P00742 41-179 limits assumed): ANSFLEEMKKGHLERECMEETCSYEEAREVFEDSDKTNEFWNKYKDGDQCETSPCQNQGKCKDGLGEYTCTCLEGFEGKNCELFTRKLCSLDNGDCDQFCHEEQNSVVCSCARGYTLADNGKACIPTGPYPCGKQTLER
Coagulation factor X, sequence (P00742 235-488 limits assumed): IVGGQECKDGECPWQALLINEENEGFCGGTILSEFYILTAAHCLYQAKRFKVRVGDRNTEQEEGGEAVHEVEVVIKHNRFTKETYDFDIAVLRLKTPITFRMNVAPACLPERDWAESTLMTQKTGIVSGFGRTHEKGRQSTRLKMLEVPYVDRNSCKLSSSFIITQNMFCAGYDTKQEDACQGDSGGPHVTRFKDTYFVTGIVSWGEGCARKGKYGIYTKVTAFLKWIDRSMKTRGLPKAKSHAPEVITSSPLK

| Compound | Ki [1] | Ki [2] | Ki [3] | concentration at 0.5 h [4] | also measured |
| --- | --- | --- | --- | --- | --- |
| Cc1c(F)c(Oc2cccc(C(=N)N)c2)nc(Oc2cccc(C(=N)N)c2)c1F | – | – | – | 100 nM | – |
| N=C(N)c1cccc(Oc2cc(C(=O)O)cc(Oc3cccc(C(=N)N)c3)n2)c1 | – | – | – | 800 nM | – |
| N=C(N)c1ccc(O)c(Oc2cc(C(=O)O)cc(Oc3cccc(C4=NCCN4)c3)n2)c1 | – | – | – | 3000 nM | concentration at 1 h [5]: 1400 nM |
| CN1CCN=C1c1cccc(Oc2cc(C(=O)O)cc(Oc3cc(C(=N)N)ccc3O)n2)c1 | – | – | – | 1100 nM | concentration at 2 h [6]: 200 nM; concentration at 1 h [7]: 400 nM; concentration at 1 h [8]: 1400 nM; concentration at 4 h [9]: 100 nM |
| Cc1c(F)c(Oc2cccc(C(=N)N)c2)nc(Oc2cccc(C(=O)N3CCOCC3)c2)c1F | > 5 µM | > 5 µM | 1.4 µM | – | – |
| Cc1c(F)c(Oc2cccc(OC(F)(F)F)c2)nc(Oc2cccc(C(=N)N)c2)c1F | > 5 µM | > 5 µM | 1.8 µM | – | – |
| COc1ccc(N(C)C)cc1Oc1nc(Oc2cccc(C(=N)N)c2)c(F)c(C)c1F | > 5 µM | 2.2 µM | > 5 µM | – | – |

Second part, led by results:

| Ki [1] | Ki [2] | Ki [3] | concentration at 0.5 h [4] | Compound | also measured |
| --- | --- | --- | --- | --- | --- |
| 0.52 µM | 5.1 µM | 0.006 µM | 1900 nM | N=C(N)c1cccc(Oc2cc(C(=O)O)cc(Oc3cc(C(=N)N)ccc3O)n2)c1 | – |
| 1.1 µM | 1.2 µM | 0.023 µM | – | Cc1c(F)c(Oc2cccc(C(=O)N(C)C)c2)nc(Oc2cc(C(=N)N)cc(O)c2O)c1F | – |
| > 5 µM | > 5 µM | 0.81 µM | – | CCOC(=O)Cc1cccc(Oc2nc(Oc3cccc(C(=N)N)c3)c(F)c(C)c2F)c1 | – |
| 2.1 µM | 0.73 µM | 0.4 µM | – | CCN(CC)c1cccc(Oc2nc(Oc3cccc(C(=N)N)c3)c(F)c(C)c2F)c1 | – |
| 1.6 µM | > 5 µM | 0.16 µM | – | Cc1c(F)c(Oc2cccc(C(=N)N)c2)nc(Oc2cc(C(=O)N(C)C)cc(C(=O)N(C)C)c2)c1F | – |
| 0.73 µM | > 5 µM | 0.263 µM | – | CN(C)C(=O)c1cccc(Oc2cc(C(=O)O)cc(Oc3cccc(C(=N)N)c3)n2)c1 | – |
| 3.8 µM | > 5 µM | 2.1 µM | – | Cc1c(F)c(Oc2cccc(C(=N)N)c2)nc(Oc2cccc(C(=O)C(C)C)c2)c1F | – |
| 4.2 µM | > 5 µM | 0.46 µM | – | Cc1c(F)c(Oc2cccc(CC(=O)N(C)C)c2)nc(Oc2cccc(C(=N)N)c2)c1F | – |
